An excerpt weighted towards active compounds, which were near 11% of everything screened.
S1P1 ag pot – S1P1 agonists and agonism potentiators, primary screen, cell-based, primary and confirmation screens, CRE-bla reporter; Sphingosine 1-phosphate receptor 1 (Homo sapiens), P21453; S1P1 CRE-bla cells, forskolin, beta-lactamase FRET, potentiator mode; S1P1 agonist co-added at EC20, 2 nM; 100% = saturating reference agonist, 0% = basal; activation, % at 9.5 µM; hit rate 0.57% among 56,000; AID 449, 2006;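 active means activation above a cutoff set at the mean activation of all tested compounds plus 3 SD, cut at about 54% in these data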;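 further: forskolin at 4 µM as EC80 and the EC20 agonist is SEW2871; 100% = SEW2871 at its EC100 plus forskolin at EC80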
M1 antagonist – antagonists of rat M1 muscarinic receptor | CHO-M1 cells, Fluo-4 calcium, ACh EC80 antagonist mode; hits give low values | B-score at 10 µM | hit rate 3.4% among 64,000 | AID 628, 2007;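 active means calcium fluorescence response, raw or row-and-column corrected B-score, differing from the plate sample mean either way at a set confidence level, mostly lower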
D1 mod – D1 CRE-luciferase signal change, two-sided – cell-based, HEK293 D1, dopamine EC30, D1 allosteric modulator project, primary screen | D(1A) dopamine receptor (Homo sapiens), P21728 | dopamine EC30 potentiation; actives deviate in either direction | B-score at 10 µM | hit rate 5.9% among 58,000;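 active means luminescence count or its row- and column-corrected plate score outside the 99.7% band of the plate's sample wells, on either side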
M1 agonist – M1 muscarinic receptor agonists, primary screen, CHO-M1 cells, Fluo-4 calcium, agonist mode; Muscarinic acetylcholine receptor M1; Fluo-4 calcium fluorescence; hits give high values; hit rate 3% among 64,000; B-score at 10 µM; AID 626, 2007;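 active means fluorescence rise, raw or as B-score row- and column-corrected plate score, outside the 99.7% band of its plate's samples, either direction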
S1P3 agonist – human S1P3 receptor agonists, primary screen, cell-based, primary and confirmation, NFAT-BLA reporter; hit rate 0.1% among 60,000; AID 373, 2006; S1P3 NFAT-BLA reporter cells, agonism, FRET ratio; relative to 1 µM S1P, basal subtracted; activation, % at 4.5 µM;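 active means activation above the screen-wide mean plus 3 SD, cut at about 4.5% in these data, passing the limit was not always enough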
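Material: Human S1P3 NFAT-BLA reporter CHO cells | Incubation: Overnight plating, 4 h compound 37 °C, 2 h substrate RT | Signal: FRET β-lactamase substrate fluorescence, excitation 405 nm, 460/535 nm emission ratio, background-subtracted | Compound: 4.5 µM final, single dose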
M1 ag confirm – rat M1 muscarinic receptor agonists, confirmation, CHO-M1 cells, Fluo-4 calcium, duplicate retest; hit rate 19% among 1,700; shares compounds with M1 agonist; Fluo-4 calcium fluorescence, agonist mode; actives lie on both sides; fluorescence change (max-min) at 10 µM;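 active means fluorescence change differs from the solvent-only DMSO control mean at a set confidence level in both duplicate runs; inconclusive means differs from solvent-only control mean in just one of two runs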;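 further: an EC20 dose of acetylcholine follows compound addition during the same imaging run; raw fluorescence intensity difference in instrument units with no normalization to controls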
M4 agonist ctr – agonist activity at rat M4 receptor, confirmation, counter-screen for M1 allosteric modulator project, cell-based, agonist mode | shares compounds with M1 agonist | CHO M4/Gqi5 cells, Fluo-4 calcium fluorescence; actives lie on both sides | fluorescence change (max-min) at 10 µM | hit rate 9% among 1,700 | AID 1741, 2009;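 active means fluorescence change differing from the plate's solvent-only control wells at 99.7% confidence in both duplicates, whether higher or lower; inconclusive means differs from solvent controls in only one of two duplicates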
Target sequence (P08485 whole entry, looked up): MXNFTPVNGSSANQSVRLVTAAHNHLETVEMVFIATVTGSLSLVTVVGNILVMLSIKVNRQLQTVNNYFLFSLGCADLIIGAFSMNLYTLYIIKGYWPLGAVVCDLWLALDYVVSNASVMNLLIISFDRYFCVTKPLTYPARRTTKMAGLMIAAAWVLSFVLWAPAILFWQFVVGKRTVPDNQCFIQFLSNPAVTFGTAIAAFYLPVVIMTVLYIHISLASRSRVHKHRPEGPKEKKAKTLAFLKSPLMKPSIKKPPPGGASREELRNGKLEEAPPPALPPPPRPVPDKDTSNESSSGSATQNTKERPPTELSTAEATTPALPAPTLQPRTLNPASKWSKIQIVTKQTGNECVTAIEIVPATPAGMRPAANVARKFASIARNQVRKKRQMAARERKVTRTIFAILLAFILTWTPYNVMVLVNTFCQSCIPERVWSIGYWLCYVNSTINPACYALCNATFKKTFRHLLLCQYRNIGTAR
Active calls of the source: *; ? = inconclusive; . = no result given.

SMILES	S1P1 ag pot	M1 antagonist	D1 mod	M1 agonist	S1P3 agonist	M1 ag confirm	M4 agonist ctr
COc1cc2c(=O)nc3n(c2cc1OC)C(c1ccccc1)N=C(N)N3 (centres undefined)	6	-1.2	0.38	2.4*	0	-17	-38
Clc1cccc(N2CCN(Cc3nc(-c4ccccc4)no3)CC2)c1	7	-0.014	-0.43	-0.25	-2	.	.
CCC(=O)N1CCN(c2ccc(NC(=O)c3cc4ccccc4o3)cc2Cl)CC1	.	-1.9*	-3.9*	4.5*	-1	-19	-35
CCCN(S(=O)(=O)c1ccc(OCC)cc1)S(=O)(=O)c1cccs1	14	-0.094	-0.23	2.1*	-1	?	-37
CCOC(=O)C1CCCN(c2ncnc3c2cnn3-c2cccc(C)c2)C1 (centres undefined)	.	-2.2*	.	33*	.	282*	-27
O=C1CN(C(=O)CCCc2c[nH]c3ccccc23)c2ccccc2N1	4	-0.25	-0.65	-0.87	1	.	.
CCCC(=O)N1CCN(c2ccc(NC(=O)c3cc4ccccc4o3)cc2Cl)CC1	66*	-1.6	-2.7	6.9*	-1	-17	-34
COc1ccc(Cc2nnc(NC(=O)c3cccs3)s2)cc1	-38	0.4	0.094	-0.0067	0	.	.
Cc1cccc2cc(CN(CC3CCCO3)C(c3nnnn3Cc3ccco3)C(C)C)c(=O)[nH]c12 (centres undefined)	-13	0.86	0.54	-0.87	1	.	.
O=C(O)C1C2C=CC(C2)C1C(=O)NCCCn1ccnc1 (centres undefined)	-22	0.19	-0.6	0.33	0	.	.
CC(C)N(CCc1ccncc1)C(=O)Nc1ccc(Cl)c(Cl)c1	-6	-1.5	-0.016	0.015	0	.	.
COc1ccc(-c2noc(CSc3nnc(Cc4ccccc4)n3-c3cccc(C)c3)n2)cc1OC	-27	-1.6	1.5	0.13	-1	.	.
COc1ccc(CCNc2oc(Cc3cccc4ccccc34)nc2C#N)cc1OC	8	0.29	0.18	-0.0028	-2	.	.
O=C1CCN2C=Nc3cccc4ccc1c2c34	20	-11*	.	493*	-2	3266*	2765*
COc1ccc(NC(=O)c2ccccc2NC(=O)C2CCCO2)cc1 (centres undefined)	2	0.97	0.17	0.49	-1	.	.
Cc1nn(-c2ccccc2)c(N2CCCC2)c1/C=N/n1cnc2scc(-c3ccccc3)c2c1=O	12	-2.4*	-0.11	9.1*	-1	5.6	-15
CC(C)c1nc(SCC(=O)N2CCOCC2)c2c(=O)n(C)c(=O)n(C)c2n1	-6	-0.03	-0.072	8.3*	-1	-23	-32
O=C(NC1CCS(=O)(=O)C1)C12CC3CC(CC(C3)C1)C2 (centres undefined)	-12	-1.1	.	0.4	-1	.	.
CC(C(=O)NCc1ccc2c(c1)OCO2)N1c2cccc3cccc(c23)S1(=O)=O (centres undefined)	12	-1.5	0.28	0.035	-1	.	.
O=C(Cc1ccccc1)Nc1cccc(-c2nnc(-c3ccco3)o2)c1	3	-1.2	.	5.2*	1	-1.4	-37

Screens from PubChem BioAssay.
